Assay results as given in ChEMBL document CHEMBL1149105, “3-(4-phenoxyphenyl)pyrazoles: a novel class of sodium channel blockers” (J Med Chem, 2004).
pKi: −log10 of the molar value.

Legend:
[1] = biological target: T1, Sodium channel protein type 4 subunit alpha (Homo sapiens, UniProt P35499); test: Affinity for inactive human SkM1 sodium channel expressed in HEK293 cells; type: cell-based
How it was run: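 Whole-cell voltage clamp at room temperature on HEK-293 cells stably expressing hSkM1, recorded 3–4 days after plating. Cells were held at -120 mV. 10–12 conditioning prepulses (3 s, 10 mV steps) were each followed by a 5 ms test pulse to 0 mV at 1/7 s. Boltzmann V1/2 and k were taken without and with drug (final 0.003–10 μM, ≤0.1% DMSO). Ki came from the modified Bean equation. Mean ± SEM, n = 3–4.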
Target sequence in this assay (P35499 whole entry): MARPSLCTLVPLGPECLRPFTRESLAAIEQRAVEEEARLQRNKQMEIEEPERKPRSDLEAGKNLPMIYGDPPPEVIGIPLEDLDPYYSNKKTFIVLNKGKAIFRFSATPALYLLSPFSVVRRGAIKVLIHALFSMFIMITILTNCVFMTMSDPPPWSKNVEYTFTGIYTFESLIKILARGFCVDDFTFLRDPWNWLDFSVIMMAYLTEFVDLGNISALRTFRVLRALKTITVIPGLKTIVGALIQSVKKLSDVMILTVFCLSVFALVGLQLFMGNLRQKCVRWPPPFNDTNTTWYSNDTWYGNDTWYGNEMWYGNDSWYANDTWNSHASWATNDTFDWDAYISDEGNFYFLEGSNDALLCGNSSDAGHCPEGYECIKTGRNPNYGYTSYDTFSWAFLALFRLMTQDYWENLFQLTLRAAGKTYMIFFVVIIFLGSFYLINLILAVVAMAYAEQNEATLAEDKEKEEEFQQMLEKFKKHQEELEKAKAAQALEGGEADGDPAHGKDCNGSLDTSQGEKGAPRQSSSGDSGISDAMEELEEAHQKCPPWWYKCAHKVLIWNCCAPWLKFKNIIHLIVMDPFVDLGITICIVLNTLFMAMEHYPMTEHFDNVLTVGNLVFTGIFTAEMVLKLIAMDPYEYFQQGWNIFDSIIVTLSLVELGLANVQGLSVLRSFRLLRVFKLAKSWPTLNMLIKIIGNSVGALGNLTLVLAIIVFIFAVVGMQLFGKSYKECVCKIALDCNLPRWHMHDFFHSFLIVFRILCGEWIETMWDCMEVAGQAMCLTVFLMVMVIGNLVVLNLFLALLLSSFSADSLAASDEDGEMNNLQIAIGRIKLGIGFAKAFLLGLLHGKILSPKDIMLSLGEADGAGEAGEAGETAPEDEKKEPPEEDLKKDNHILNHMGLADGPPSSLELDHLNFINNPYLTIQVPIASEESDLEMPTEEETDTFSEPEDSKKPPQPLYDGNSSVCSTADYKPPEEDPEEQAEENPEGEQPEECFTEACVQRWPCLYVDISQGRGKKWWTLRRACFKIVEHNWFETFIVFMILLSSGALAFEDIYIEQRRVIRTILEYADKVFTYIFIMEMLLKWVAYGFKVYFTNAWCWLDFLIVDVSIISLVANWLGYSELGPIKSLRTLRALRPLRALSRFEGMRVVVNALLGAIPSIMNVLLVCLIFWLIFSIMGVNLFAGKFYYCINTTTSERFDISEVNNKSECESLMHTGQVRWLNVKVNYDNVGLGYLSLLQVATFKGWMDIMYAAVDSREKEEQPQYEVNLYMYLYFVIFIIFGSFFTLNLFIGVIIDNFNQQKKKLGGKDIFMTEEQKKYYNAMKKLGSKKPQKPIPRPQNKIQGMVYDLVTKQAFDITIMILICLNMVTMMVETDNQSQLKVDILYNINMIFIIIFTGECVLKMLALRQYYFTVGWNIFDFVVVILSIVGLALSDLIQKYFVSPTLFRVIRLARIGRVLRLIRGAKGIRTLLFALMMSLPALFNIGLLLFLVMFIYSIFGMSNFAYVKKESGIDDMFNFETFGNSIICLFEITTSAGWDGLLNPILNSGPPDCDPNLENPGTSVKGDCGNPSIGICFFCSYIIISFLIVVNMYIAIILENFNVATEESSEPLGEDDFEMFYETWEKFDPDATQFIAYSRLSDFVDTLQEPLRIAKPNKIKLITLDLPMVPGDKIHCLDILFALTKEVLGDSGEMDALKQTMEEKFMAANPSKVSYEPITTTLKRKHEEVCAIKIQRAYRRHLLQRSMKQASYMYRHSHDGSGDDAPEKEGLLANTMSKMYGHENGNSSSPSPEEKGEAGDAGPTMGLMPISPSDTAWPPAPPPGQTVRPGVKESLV

[2] = biological target: T1, Sodium channel protein type 4 subunit alpha; test: Relative affinity for inactivated and resting human SkM1 expressed in HEK293 cells; type: cell-based
Target sequence in this assay (P35499 whole entry, looked up): as the sequence (P35499 whole entry) above

[3] = biological target: T1, Sodium channel protein type 4 subunit alpha; settings: HEK293
Target sequence in this assay (P35499 whole entry, looked up): as the sequence (P35499 whole entry) above

[4] = biological target: T1, Sodium channel protein type 4 subunit alpha; test: Affinity for resting human SkM1 sodium channel expressed in HEK293 cells; type: cell-based
How it was run: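 Tonic block was measured by whole-cell patch clamp on hSkM1-expressing HEK-293 cells at room temperature. Cells were held at -120 mV, where all channels are resting, and depolarized to 0 mV. Peak current was compared between control and 3 μM antagonist applied by flow pipes from DMSO stock. The fractional response gave Kr = FR/(1−FR)·[antag], with slope n = 1. Mean ± SEM, n = 3–4.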
Target sequence in this assay (P35499 whole entry, looked up): as the sequence (P35499 whole entry) above

Work on `NC(=O)N1c2ccccc2C=Cc2ccccc21` [CARBAMAZEPINE] yielded a pKi [1] of 4.28, a Ratio [2] of 14 and a Kr [3] of 720 µM.
With `NC(=O)N/N=C/c1ccc(Oc2ccc(F)cc2)cc1` the pKi [1] was 6.74, the Ratio [2] was 150 and the Kr [4] was 27 µM.
`CN(C)C(=O)n1ccc(-c2ccc(Oc3ccc(F)cc3)cc2)n1` showed a pKi [1] of 6.47, a Ratio [2] of 76 and a Kr [4] of 26 µM.
`O=C1NC(=O)C(c2ccccc2)(c2ccccc2)N1` [PHENYTOIN] was tested, and the pKi [1] was 4.62, the Ratio [2] was 26 and the Kr [4] was 620 µM.
In the case of `NC(=O)n1ccc(-c2ccc(Oc3ccc(F)cc3)cc2)n1`, the pKi [1] was 7.51, the Ratio [2] was 194 and the Kr [4] was 6 µM.
`COc1ccc(-c2cc[nH]n2)cc1` showed a pKi [1] of 4.09, a Ratio [2] of 9 and a Kr [4] of 710 µM.
`NC(=O)n1ccc(-c2ccc(Oc3ccc([N+](=O)[O-])cc3)cc2)n1` was tested, and the pKi [1] was 7.51, the Ratio [2] was 226 and the Kr [4] was 7 µM.
With `c1ccc(-c2cc[nH]n2)cc1` the pKi [1] was 4.21, the Ratio [2] was 18 and the Kr [4] was 1110 µM.
`Cn1ccc(-c2ccc(Oc3ccc(F)cc3)cc2)n1` was tested, and the pKi [1] was 6.16, the Ratio [2] was 30 and the Kr [4] was 21 µM.
`NC(=O)n1ccc(-c2ccc(Oc3ccc(F)cc3F)cc2)n1` was tested, and the pKi [1] was 7.60, the Ratio [2] was 400 and the Kr [4] was 10 µM.
`NC(=O)n1ccc(-c2ccc(Oc3ccccc3)cc2)n1` was tested, and the pKi [1] was 7.46, the Ratio [2] was 143 and the Kr [4] was 5 µM.
`c1ccc(Oc2ccc(-c3cc[nH]n3)cc2)cc1` gave a pKi [1] of 6.62, a Ratio [2] of 67 and a Kr [4] of 16 µM.
`CNC(=O)n1ccc(-c2ccc(Oc3ccc(F)cc3)cc2)n1` gave a pKi [1] of 6.82, a Ratio [2] of 140 and a Kr [4] of 21 µM.
In the case of `Fc1ccc(Oc2ccc(-c3cc[nH]n3)cc2)cc1`, the pKi [1] was 6.70, the Ratio [2] was 85 and the Kr [4] was 17 µM.
`Nc1nnc(-c2cccc(Cl)c2Cl)c(N)n1` [LAMOTRIGINE] was tested, and the pKi [1] was 4.77, the Ratio [2] was 85 and the Kr [4] was 1440 µM.
